Published values collected from several papers.

For `CN1C(=O)c2ccccc2[S@+]([O-])c2ccc(C(=O)NCCc3cccs3)cc21`, the AUC(0-inf) was 1430 ng·h/mL (male C57BL/6 mouse, brain; intraperitoneal, 30 mg/kg, single dose).
With `Cc1ccc(NC(=O)c2ccc(CN3CCN(C)CC3)cc2)cc1Nc1nccc(-c2cncc(-c3oncc3C)c2)n1` the AUC(0-inf) was 38000 ng·h/mL (male C57BL/6 mouse, plasma; oral, 100 mg/kg/day).
With `CNCCN(C)c1cc(C#N)cc(CCc2cc(C)cc(N)n2)c1` the AUC(0-inf) was 181 ng·h/mL (male BALB/c mouse, plasma; intravenous, 2 mg/kg).
With `COc1nc(-c2cc(C)c(N[C@@H](C)c3c(F)cc(F)cc3F)nn2)ccc1-n1cnc(C)c1` the AUC(0-inf) was 2500 ng·h/mL (male CD-1 mouse, plasma; intravenous, 1 mg/kg, single dose).
`CC(C)(C)c1ccc(O)c(CN(Cc2cc(C(C)(C)C)ccc2O)C2CCC(NC(N)=O)CC2)c1` (stereo not drawn) gave an AUC(0-inf) of 10800 ng·h/mL (male C57BL/6 mouse, plasma; intraperitoneal, 10 mg/kg, single dose).
The AUC(0-inf) of `Cc1ccc2cncc(N3CCc4c(cc(Cn5ccnc5)cc4-c4cn(C)nc4C(F)(F)F)C3=O)c2c1` is reported as 3870 ng·h/mL (male CD-1 mouse, plasma; intravenous, 3 mg/kg).
With `CC(C)(Nc1nc(-c2ccccn2)nc2ccccc12)c1ccccn1` the AUC(0-inf) was 1460 ng·h/mL (female BALB/c mouse, plasma; intravenous, 1 mg/kg).
For `CCc1cc(OC)c2nccc(N3CCc4c(cc(Cn5ccnc5)cc4-c4cn(C)nc4C(F)(F)F)C3=O)c2c1`, the AUC(0-inf) was 225000 ng·h/mL (male CD-1 mouse, plasma; oral, 150 mg/kg).
The AUC(0-inf) of `COc1cc(C(=O)N2CCC(N3CCN(C)CC3)CC2)ccc1Nc1ncc2c(n1)N(C)c1ccccc1C(=O)N2C` is reported as 2970 ng·h/mL (mouse, plasma; intravenous, 1 mg/kg).
With `CCc1cc(C(=O)NC)c2nccc(N3CCc4c(cc(Cn5ccnc5)cc4-c4cn(C)nc4C(F)(F)F)C3=O)c2c1` the AUC(0-inf) was 122000 ng·h/mL (male CD-1 mouse, plasma; oral, 50 mg/kg).
`CC[C@H](C)[C@@H]1NC(=O)[C@@](C)(NC(=O)[C@H](CCCNC(=N)N)NC(=O)[C@H](CC(C)C)NC(=O)[C@@H](NC(=O)[C@H](CCC(N)=O)NC(=O)[C@H](CC(C)C)NC(C)=O)[C@@H](C)O)CCCC=CCCC[C@@](C)(C(=O)N[C@@H](CC(C)C)C(=O)N[C@@H](Cc2ccc3ccccc3c2)C(N)=O)NC(=O)[C@H](CCCNC(=N)N)NC(=O)[C@H](CCC(N)=O)NC1=O` gave an AUC(0-inf) of 102000 ng·h/mL (male BALB/c mouse, plasma; intraperitoneal, 5 mg/kg).
`O=S(=O)(c1ccc(-c2ccc3nccc(Nc4ccncn4)c3c2)cc1)N1CCOCC1` has an AUC(0-inf) of 9520 ng·h/mL (female BALB/c mouse, plasma; intraperitoneal, 10 mg/kg).
For `COc1ccc2nccc(N3CCc4c(cc(Cn5ccnc5)cc4-c4cn(C)nc4C(F)(F)F)C3=O)c2c1`, the AUC(0-inf) was 2100 ng·h/mL (male CD-1 mouse, plasma; oral, 10 mg/kg).
With `Cc1cc(Nc2ccc(S(F)(F)(F)(F)F)cc2)n2ncnc2n1` the AUC(0-inf) was 942 µM·h (male Swiss mouse, plasma; oral, 100 mg/kg, single dose).
With `COc1cc(OC)c2nccc(N3CCc4c(cc(Cn5ccnc5)cc4-c4cn(C)nc4C(F)(F)F)C3=O)c2c1` the AUC(0-inf) was 805 ng·h/mL (male CD-1 mouse, plasma; intravenous, 3 mg/kg).
For `COc1nc(-c2cc(C)c(N[C@@H](C)c3cc(F)cc(F)c3)nn2)ccc1-n1cnc(C)c1`, the AUC(0-inf) was 2070 ng·h/mL (male CD-1 mouse, plasma; intravenous, 1 mg/kg, single dose).
For `COc1ccc2c(=O)cc(-c3ccccc3)oc2c1O`, the AUC(0-inf) was 1.67 ng·h/mL (male CD-1 mouse, plasma; oral, 50 mg/kg).
`CN1CCN(C(=O)CN[C@@H]2C[C@H]2c2ccc(OCc3ccccc3)cc2)CC1` gave an AUC(0-inf) of 1720 ng·h/mL (mouse, plasma; intraperitoneal, 10 mg/kg).
For `CNC(=O)c1cc(OC)cc2c(N3CCc4c(cc(Cn5ccnc5)cc4-c4cn(C)nc4C(F)(F)F)C3=O)ccnc12`, the AUC(0-inf) was 3300 ng·h/mL (male CD-1 mouse, plasma; intravenous, 3 mg/kg).
`Cc1nc(-c2cnc(NC(C)C)n(C)c2=O)ccc1Oc1ccnc(-c2cnn(C)c2)c1` has an AUC(0-inf) of 80400 ng·h/mL (female mouse, plasma; oral, 7.5 mg/kg, single dose).
With `COc1cc2c(Nc3ccc(Cl)c(Cl)c3F)ncnc2cc1OC[C@@H]1C[C@@H]2CN(C)C[C@@H]2C1` the AUC(0-inf) was 158000 ng·h/mL (FVB mouse, brain; oral, 70 mg/kg, single dose).
